Experimental findings from ChEMBL document CHEMBL2424618, “Design, synthesis and ex vivo evaluation of colon-specific azo based prodrugs of anticancer agents” (Bioorg Med Chem Lett, 2013) are described below.

In one data set the test system is HT-29. The data set can be described thus: Cytotoxicity against human HT-29 cells after 48 hrs by MTT assay. It counts as functional, cell-based. The note with it: HT-29, 48 h. In short, it runs like this:
(§1)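 MTT colorimetric microculture assay in human colorectal cells, 5 × 10⁵ per well. After 48 h, cells incubated at 37 °C in 0.1% DMSO with compound. Sample removed, cells washed with PBS pH 7.4, MTT added. After 4 h, […] added and absorbance read at 595 nm. Triplicates; IC50 given as mean SD, p < 0.05 significant.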
On the technique in general: Formazan colour is commonly taken as a measure of viable cells.

Data set [1] is described as follows: Prodrug activation in rat fecal material after 24 hrs. Type of data set: ADME, tissue-based, Feces. The method in brief:
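About 1 g fresh rat feces per tube with prodrug in phosphate buffer pH 7.4, diluted with 5 ml buffer to 50 µg/ml, incubated at 37 °C. Aliquots taken over time and read by double-beam UV spectrophotometry at compound-specific wavelengths. Cumulative % release at 24 h; mean SD, n = 6.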

A further data set relates to COLO 205. The data set can be described thus: Cytotoxicity against human COLO205 cells after 48 hrs by MTT assay. Type of data set: functional, cell-based. The settings on record: COLO 205, 48 h. In short, it runs like this:
as §1

Data set [2] is described as follows: Chemical stability of the compound in phosphate buffer at pH 7.4. Type of data set: physicochemical. In short, it runs like this:
(§2)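 Prodrug held in acidic buffer (pH 1.2, 0.1 N HCl) or basic buffer (pH 7.4) at 37 °C. Aliquots withdrawn at time intervals and remaining prodrug read by UV spectrophotometry at compound-specific wavelengths (306/256, 274/284 or 280/260 nm for acid/pH 7.4). Release reported as % after 24 h; mean SD, n = 6.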

Data set [3] is described as follows: Prodrug activation in rat cecum content in presence of azoreductase. Type of data set: tissue-based, Caecum. The method in brief: (§3)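 Cecal content, small-intestine content, SI mucosa or LI mucosa taken from Wistar rats and suspended in cold PBS pH 7.4 as 10% (w/v) slurry. Cecal content bubbled with nitrogen. Other tissues homogenized and centrifuged to 2% w/w. All stored at −20 °C. Prodrug incubated with each preparation, azo-bond cleavage followed by UV, and % drug release determined.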

The nature of data set [4]: Prodrug activation in rat small intestine mucosa in presence of azoreductase. Type of data set: tissue-based. In short, it runs like this:
as §3

Data set [5] in a line: Prodrug activation in rat small intestine content in presence of azoreductase. Type of data set: tissue-based. In short, it runs like this:
as §3

Data set [6] can be described thus: Prodrug activation in rat large intestine mucosa in presence of azoreductase. It counts as tissue-based. The method in brief: as §3
A short description of data set [7]: Cytotoxicity against human COLO320DM cells after 48 hrs by MTT assay. Type of data set: functional, cell-based. The settings on record: COLO 320DM. In short, it runs like this: as §1
Data set [8] is described as follows: Chemical stability of the compound in 0.1 N HCl solution at pH 1.2. Type of data set: physicochemical. The settings on record: buffer. In short, it runs like this:
as §2

By IC50 is commonly meant the concentration that inhibits the measured activity by half. The low end stands for greater potency in that assay, the high end for weaker potency in that assay. With `COC(=O)CC[C@H](NC(=O)c1ccc(N(C)Cc2cnc3nc(/N=N/c4ccc(O)cc4)nc(/N=N/c4ccc(O)cc4)c3n2)cc1)C(=O)OC`, the IC50 in the data set on HT-29 was determined as 3.92 µM; with COLO 205, 4.13 µM; in [7], 5.74 µM. The Drug metabolism in data set [1] is reported as 64%; in data set [3], 70%; in data set [4] it was 5%; in data set [5] it was 5%; in data set [6], 5%. Also, the Stability entry in data set [2] and in data set [8] was “Stable” each time.
On to `O=c1nc(/N=N/c2ccc(O)cc2)ccn1[C@@H]1O[C@H](CO)[C@@H](O)C1(F)F`, for which the IC50 worked out at 2.61 µM with HT-29, 3.31 µM with COLO 205 and 3.72 µM in data set [7]. The Drug metabolism in [1] was found to be 71%; in [3], 70%; in [4], 5%; in data set [5] it was 5%; in data set [6] it was 5%. Also, the Stability result in [2] and in data set [8] was “Stable” throughout.
As to `Nc1ccn([C@@H]2O[C@H](CO)[C@@H](O)C2(F)F)c(=O)n1` [GEMCITABINE], the values for the IC50 (with HT-29; with COLO 205; in data set [7]) were 1.95 µM, 3.24 µM and 3.92 µM, respectively.
As for `CN(Cc1cnc2nc(N)nc(N)c2n1)c1ccc(C(=O)N[C@@H](CCC(=O)O)C(=O)O)cc1` [METHOTREXATE], the IC50 in the data set with HT-29 is 3.45 µM; in the data set on COLO 205, 3.27 µM; in data set [7], 5.25 µM.
